According to ChEMBL document CHEMBL4393665 (Eur J Med Chem, 2019):

Assays:
[1] = target: T1, ATP-dependent translocase ABCB1 (Homo sapiens, UniProt P08183); test: Inhibition of P-gp in human K562/DOX cells assessed as drug level causing 50% increase in nuclear pirarubicin concentration incubated for 30 mins by spectroflurometry; assay type: cell-based; details: read-out: I0.5
Outline: (§1)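 Pirarubicin uptake into nuclei was measured in P-gp-overexpressing, doxorubicin-resistant K562/DOX cells. [I]0.5 is the modulator concentration giving a half-maximal increase (α = 0.5) in nuclear pirarubicin concentration. αmax is the maximum increase obtainable in resistant cells. Mean ± SE of three independent experiments.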

[2] = Half life in PBS at 1 uM by LC-MS/MS analysis; assay type: physicochemical
Outline: (§2)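 Samples were incubated in phosphate buffer or human plasma and analysed by LC-MS/MS in product ion scan mode. Analyte concentration was monitored over incubation time. The slope of ln(concentration) versus time gave the first-order degradation rate constant k, and t1/2 was calculated from k. Ketoprofen ethyl ester served as a reference to confirm that the plasma batch was enzymatically active.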

[3] = Half life in human plasma at 1 uM by LC-MS/MS analysis; assay type: ADME, cell-free; outline: as §2
[4] = target: T1, ATP-dependent translocase ABCB1; test: Inhibition of P-gp in human K562/DOX cells assessed as drug level causing maximum increase in nuclear pirarubicin concentration incubated for 30 mins by spectroflurometry relative to control; assay type: cell-based; details: 0.5 h; outline: as §1
[5] = target: T1, ATP-dependent translocase ABCB1; test: Inhibition of P-glycoprotein-mediated Rhodamine-123 efflux in human K562/DOX cells assessed as […] at 1 uM […] by flow cytometry relative to control; assay type: cell-based; set-up: scale not given: the % may be the effect or the level left; details: 0.5 h
Outline: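 K562/DOX cells were loaded with 5 µM rhodamine-123 for 30 min. They were then washed and held 10 min in rhodamine-free medium, with or without modulator at 1.0 µM. Verapamil at 3.0 µM was the reference. Flow cytometry median fluorescence after efflux was divided by that after uptake and expressed as a percentage. Mean ± SE of three independent experiments.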

[6] = target: T1, ATP-dependent translocase ABCB1; test: Inhibition of P-glycoprotein-mediated Rhodamine-123 efflux in human K562 cells assessed as Rhodamine-123 accumulation at 1 uM preincubated for 15 mins followed by Rhodamine-123 addition measured after 30 mins by flow cytometry; assay type: cell-based; details: k562, 0.5 h
[7] = target: T1, ATP-dependent translocase ABCB1; test: Inhibition of P-glycoprotein (unknown origin) in MDCK-MDR1 assessed as inhibtion of calcein-AM transport incubated for 30 mins by fluorescence assay; assay type: cell-based
[8] = target: T1, ATP-dependent translocase ABCB1; test: Inhibition of P-glycoprotein (unknown origin) in MDCK-MDR1 assessed as reduction of ATP consumption pre-incubated for 2 hrs followed by substrate addition shaken for 5 mins by luminescence assay; assay type: cell-based; details: mdck-mdr1, 5 min
[9] = target: T2, Broad substrate specificity ATP-binding cassette transporter ABCG2 (Homo sapiens, UniProt Q9UNQ0); test: Inhibition of BCRP (unknown origin) in MDCK-BCRP assessed as inhibtion of hoechst 33342 transport incubated for 30 mins by fluorescence assay
T2 sequence (Q9UNQ0 whole entry): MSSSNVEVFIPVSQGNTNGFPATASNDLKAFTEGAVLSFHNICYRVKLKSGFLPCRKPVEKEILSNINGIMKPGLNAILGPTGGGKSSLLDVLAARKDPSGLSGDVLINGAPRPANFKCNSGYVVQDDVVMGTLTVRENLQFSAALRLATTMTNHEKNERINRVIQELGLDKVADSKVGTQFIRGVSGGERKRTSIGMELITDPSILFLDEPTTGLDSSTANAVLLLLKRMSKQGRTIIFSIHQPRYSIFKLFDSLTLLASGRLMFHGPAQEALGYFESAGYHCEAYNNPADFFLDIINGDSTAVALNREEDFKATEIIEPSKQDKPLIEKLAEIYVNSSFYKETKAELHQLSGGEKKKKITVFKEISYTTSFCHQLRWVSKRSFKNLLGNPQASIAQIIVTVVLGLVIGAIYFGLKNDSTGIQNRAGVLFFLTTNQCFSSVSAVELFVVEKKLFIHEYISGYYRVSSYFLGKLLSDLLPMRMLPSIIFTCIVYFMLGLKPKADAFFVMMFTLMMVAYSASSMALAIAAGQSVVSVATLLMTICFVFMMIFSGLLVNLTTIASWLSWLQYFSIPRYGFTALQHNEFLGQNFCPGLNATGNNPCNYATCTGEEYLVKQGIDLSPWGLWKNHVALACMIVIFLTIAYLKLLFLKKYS

T1 sequence (P08183 whole entry): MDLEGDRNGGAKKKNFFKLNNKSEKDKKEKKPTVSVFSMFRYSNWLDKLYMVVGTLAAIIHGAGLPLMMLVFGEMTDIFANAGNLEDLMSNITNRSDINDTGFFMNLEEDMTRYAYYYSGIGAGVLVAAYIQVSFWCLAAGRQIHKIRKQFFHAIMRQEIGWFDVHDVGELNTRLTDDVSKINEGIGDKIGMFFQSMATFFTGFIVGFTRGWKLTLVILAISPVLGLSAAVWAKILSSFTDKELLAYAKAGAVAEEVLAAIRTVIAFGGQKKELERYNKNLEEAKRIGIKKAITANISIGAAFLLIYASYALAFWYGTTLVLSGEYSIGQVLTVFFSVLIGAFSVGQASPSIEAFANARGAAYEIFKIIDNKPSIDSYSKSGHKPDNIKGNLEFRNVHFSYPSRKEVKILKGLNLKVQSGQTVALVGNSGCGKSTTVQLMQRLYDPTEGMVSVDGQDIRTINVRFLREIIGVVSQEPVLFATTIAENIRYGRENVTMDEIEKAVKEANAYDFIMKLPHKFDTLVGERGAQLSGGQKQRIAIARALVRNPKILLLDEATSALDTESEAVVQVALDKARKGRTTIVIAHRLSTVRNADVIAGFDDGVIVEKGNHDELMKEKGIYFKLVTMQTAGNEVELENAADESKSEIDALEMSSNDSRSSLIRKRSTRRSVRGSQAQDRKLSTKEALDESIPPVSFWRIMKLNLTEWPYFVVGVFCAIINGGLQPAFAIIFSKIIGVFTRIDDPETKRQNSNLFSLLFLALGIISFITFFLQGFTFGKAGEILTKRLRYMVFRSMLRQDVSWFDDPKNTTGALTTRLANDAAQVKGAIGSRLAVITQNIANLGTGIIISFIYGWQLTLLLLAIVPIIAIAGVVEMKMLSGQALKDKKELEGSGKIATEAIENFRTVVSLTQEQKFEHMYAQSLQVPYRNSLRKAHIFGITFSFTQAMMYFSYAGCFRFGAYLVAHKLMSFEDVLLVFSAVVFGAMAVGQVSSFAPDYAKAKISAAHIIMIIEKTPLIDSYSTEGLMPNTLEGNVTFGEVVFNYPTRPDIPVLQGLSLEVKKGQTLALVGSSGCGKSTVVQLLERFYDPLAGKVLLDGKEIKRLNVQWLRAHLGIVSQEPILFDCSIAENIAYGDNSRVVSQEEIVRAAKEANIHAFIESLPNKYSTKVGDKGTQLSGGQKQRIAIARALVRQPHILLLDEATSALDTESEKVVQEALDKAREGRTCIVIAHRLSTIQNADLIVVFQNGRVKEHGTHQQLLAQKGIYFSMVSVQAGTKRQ

IC50 [1] | half-life at 1 µM [2] | half-life at 1 µM [3] | Alpha max [4] | Activity [5] | inhibition (INH) [6] | EC50 [7] | inhibition (INH) [8] | EC50 [9] | SMILES
0.04 µM | > 4 h | > 4 h | 0.88 | 84.7% | Not Active | 0.26 µM | Not Active | 3 µM | COc1cc(/C=C/C(=O)OCCCN(C)CCCCCCCOC(=O)c2c3ccccc3cc3ccccc23)cc(OC)c1OC
0.06 µM | > 4 h | > 4 h | 0.99 | 58.4% | Not Active | 0.21 µM | Not Active | 8.1 µM | COc1cc(/C=C/C(=O)OCCCCCCCN(C)CCCOC(=O)c2cc(OC)c(OC)c(OC)c2)cc(OC)c1OC
